In ChEMBL document CHEMBL1821623, “Anti-influenza virus polyketides from the acid-tolerant fungus Penicillium purpurogenum JS03-21” (J Nat Prod, 2011) one finds GI50 and IC50 data, which are given here for ten molecules.

One experiment concerns OVCAR-3. Description: Cytotoxicity against human OVCAR3 cells. The format is functional.
Turning to `CCCCC[C@@H]1Cc2cc(O)c(C(=O)O)c3c2[C@H](C[C@]2(OC[C@H](CC(=O)C(C)(CC)C(=O)OC)[C@H]2C)O3)O1` (stereo not given in full) [BERKELIC ACID], the GI50 (commonly the concentration at which growth is held to half of that of the control) was found to be 0.091 µM.

For a further experiment, the system named is Influenza A virus. Description: Antiviral activity against Influenza A virus H1N1 infected in MDCK cells assessed as compound concentration required for inhibiting influenza virus yield at 48 h post-infection by crystal violet staining based CPE inhibition assay. The format is functional, organism-based. Put shortly: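 CPE-inhibition assay against influenza A (H1N1). Ribavirin was the positive control. Activity was reported as an IC50 in μM.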
Take `CCC[C@]1(OC)OC(=O)c2c1cc(O)c(O)c2C` [PURPURESTER A]: the IC50 (as a rule, the concentration that gives 50% inhibition) is 85.3 µM.
Take `O=Cc1cc(C(=O)O)cc(O)c1C(=O)c1c(O)cccc1O`: the 50% inhibitory concentration (IC50) stood at 58.6 µM.
As to `NC(=O)c1ncn([C@@H]2O[C@H](CO)[C@@H](O)[C@H]2O)n1` [RIBAVIRIN], the half-inhibitory concentration (IC50) is 101 µM.
On the same count and under the same terms, the figure for `CC/C=C1\OC(=O)c2c1cc(O)c(O)c2C` [PURPURESTER B] is greater than 200 µM; for `C/C=C/C1=CC2=CC(=O)[C@@](C)(OC(=O)c3c(C)cc(O)cc3O)C(=O)[C@@]2(O)[C@@H](O)O1` [PURPURQUINONE A] it is greater than 200 µM; for `C/C=C/C1=CC2=CC(=O)[C@@](C)(OC(=O)c3c(C)cc(O)cc3O)C(=O)C2=CO1` it is greater than 200 µM.
Turning to `C/C=C/C1=CC2=CC(=O)[C@@](C)(OC(=O)c3c(O)cc(O)c(O)c3C)C(=O)[C@@]2(O)[C@@H](O)O1` [PURPURQUINONE B], the IC50 was found to be 61.3 µM.
On to `CC1=C(O)C(=O)c2cc(O)c(O)cc2C1=O`, for which the IC50 was greater than 200 µM.
Same read-out and setting: the figure for `C/C=C/C1=CC2=CC(=O)[C@@](C)(OC(=O)c3c(C)cc(O)cc3O)C(=O)[C@@]2(O)CO1` is 64 µM.
